Experimental data of several laboratories.
Each line is one published result; the experiments were not run side by side.
PTPN1: Tyrosine-protein phosphatase non-receptor type 1 (PTPN1, Homo sapiens, UniProt P18031)
PRMT3: Protein arginine N-methyltransferase 3 (PRMT3, Homo sapiens, UniProt O60678)
LDHA: L-lactate dehydrogenase A chain (LDHA, Homo sapiens, UniProt P00338)

| Compound | target | test | test system | conditions | IC50 |
| --- | --- | --- | --- | --- | --- |
| Cc1ccc(NC(=O)c2ccc(C)c(C(F)(F)F)c2)cc1C#Cc1nn(C2CCC(O)CC2)c2ncnc(N)c12 (stereo not shown) | High affinity nerve growth factor receptor (NTRK1, Homo sapiens, UniProt P04629) | enzyme activity, inhibitor, radiometric |  |  | > 10 µM |
| O=C(c1ccc(O)cc1O)[C@H](O)[C@@H](O)c1ccc(O)cc1 | Amine oxidase [flavin-containing] A (MAOA, Homo sapiens, UniProt P21397) | enzyme activity, inhibitor |  |  | 0.62 µM |
| N#Cc1ccc(COc2cccc(C3CCN(Cc4nc5ccc(C(=O)O)cc5n4C[C@@H]4CCO4)CC3)n2)c(F)c1 | Glucagon-like peptide 2 receptor (GLP2R, Homo sapiens, UniProt O95838) | cAMP, antagonist |  |  | 3.6 µM |
| O=C(CC(=O)c1cccc(N(Cc2ccccc2)Cc2ccccc2)c1)C(=O)N1CCN(C(=O)C(=O)CC(=O)c2cccc(N(Cc3ccccc3)Cc3ccccc3)c2)CC1 | PTPN1 | enzyme activity, inhibitor, absorbance |  | pH 7 | 2.8 µM |
| Clc1ccc2c(c1)N(CCCN1CCN(CCCc3ccccc3)CC1)c1ccccc1S2 | Glutathione reductase, mitochondrial (GSR, Homo sapiens, UniProt P00390) | enzyme activity, inhibitor, absorbance |  |  | > 100 µM |
| Cc1ccc(C(=O)Nc2ccc(S(=O)(=O)O)c3cc(S(=O)(=O)O)cc(S(=O)(=O)O)c23)cc1NC(=O)c1cccc(NC(=O)Nc2cccc(C(=O)Nc3cc(C(=O)Nc4ccc(S(=O)(=O)O)c5cc(S(=O)(=O)O)cc(S(=O)(=O)O)c45)ccc3C)c2)c1 | P2X purinoceptor 4 (P2RX4, Homo sapiens, UniProt Q99571) | calcium signal, antagonist |  |  | 44.2 µM |
| OC[C@H]1O[C@@H](n2cnc3c(NCCCc4ccccc4)ncnc32)[C@H](O)[C@@H]1O | PRMT3 | enzyme activity, inhibitor, fluorescence |  |  | > 100 µM |
| COc1cc2c(OC)nc3c4cc5c(cc4cc(OCCCN(C)C)c3c2cc1OC)OCO5 | Tyrosyl-DNA phosphodiesterase 1 (TDP1, Homo sapiens, UniProt Q9NUW8) | enzyme activity, inhibitor |  |  | 5.5 µM |
| C[C@H]1Oc2cc(cnc2N)-c2c(nn(C)c2C#N)CN(C)C(=O)c2ccc(F)cc21 | Focal adhesion kinase 1 (PTK2, Homo sapiens, UniProt Q05397) | enzyme activity, inhibitor, radiometric |  |  | 0.004 µM |
| CCCCN1/C(=C/C=C/c2sc3ccc(Br)cc3[n+]2CCCC)Sc2ccc(Br)cc21 | PRMT3 | enzyme activity, inhibitor, radiometric |  |  | 3.17 µM |
| Nc1ncnc2c1ncn2[C@@H]1O[C@H](CSCCNC(=O)NCCCc2ccccc2)[C@@H](O)[C@H]1O | PRMT3 | enzyme activity, inhibitor, fluorescence |  |  | > 100 µM |
| O=c1oc2c(cc1O)oc(=O)c1cc(O)c(O)c(O)c12 | LDHA | enzyme activity, inhibitor |  | pH 7.4 | 104 µM |
| O=C(O)CSc1nnc(Br)n1-c1ccc(C2CC2)c2ccccc12 | Broad substrate specificity ATP-binding cassette transporter ABCG2 (ABCG2, Homo sapiens, UniProt Q9UNQ0) | transporter uptake, inhibitor | Caco-2 | 2 h | > 3000 µM |
| Nc1ncnc2c1ncn2[C@@H]1O[C@H](CSCCNC(=O)NCc2ccc(F)cc2)[C@@H](O)[C@H]1O | PRMT3 | enzyme activity, inhibitor, fluorescence |  |  | 5.9 µM |
| COc1oc(=O)c2cc(N)ccc2c1Cl | Rhomboid protease AarA (Providencia stuartii, UniProt P46116) | enzyme activity, inhibitor, fluorescence |  |  | 71 µM |
| Nc1ncnc2c1ncn2[C@@H]1O[C@H](COP(=O)(O)OP(=O)(O)O)[C@@H](O)[C@H]1O | Nucleotide-binding oligomerization domain-containing protein 1 (NOD1, Homo sapiens, UniProt Q9Y239) | ligand displacement, FP |  |  | 0.19 µM |
| CC(C)C[C@H](NC(=O)[C@H]1O[C@@H]1C(=O)O)C(=O)NCCCCN=C(N)N | Cathepsin S (CTSS, Homo sapiens, UniProt P25774) | enzyme activity, inhibitor |  |  | 0.00174 µM |
| COc1cc(-c2cc(=O)c3c(O)c(OC)c(O[C@@H]4O[C@H](CO)[C@@H](O)[C@H](O)[C@H]4O[C@@H]4O[C@H](CO)[C@@H](O)[C@H](O)[C@H]4O)cc3o2)ccc1O | LDHA | enzyme activity, inhibitor |  | pH 7.4 | 260 µM |
| CC1=C[C@@]2(C[C@H](C)[C@H]3CC=C(C)[C@@H](O[C@@H]4O[C@H](CO)[C@@H](O)[C@H](O)[C@H]4O)[C@@H]3O2)OC1=O | PTPN1 | enzyme activity, inhibitor |  |  | 91.3 µM |
